Data reported in ChEMBL document CHEMBL1138950, “Benzimidazole derivatives bearing substituted biphenyls as hepatitis C virus NS5B RNA-dependent RNA polymerase inhibitors: structure-activity relationship studies and identification of a potent and highly selective inhibitor JTK-109” (J Med Chem, 2006).

Tests used:
[1] = target: RNA-directed RNA polymerase (Hepacivirus hominis, UniProt O39930); assay: Inhibition of HCV 1b BK six His-tagged C-terminal truncated 544 amino acid NS5B RNA dependent RNA polymerase; design: species or system Hepatitis C virus subtype 1b
Outline: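 HCV genotype 1b (BK) NS5B lacking 47 C-terminal residues, His6-tagged, E. coli-expressed; 7 nM enzyme with 5 µg HCV 3′X RNA template-primer, 50 µM each ATP/GTP/CTP, 2 µM UTP plus [3H]-UTP; pH 7.5 Tris, 5 mM MgCl2. Compounds in DMSO (5% final). 60 min at 25 °C; TCA-precipitable radioactivity read. Triplicate, mean of three experiments.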

[2] = Therapeutic index, CC50 for viability of Huh5-2 cells/EC50 for inhibition of HCV subgenomic RNA replication; type: cell-based, Huh-5-2; details: human, read-out: Ratio CC50/EC50
Huh-5-2 = assay: Viability of Huh5-2 cells by MTT assay; type: functional; details: Homo sapiens
Hepatitis C virus = assay: Inhibition of HCV subgenomic RNA replication in Huh5-2 cells after 48 hrs by replicon assay; type: functional, organism-based, Hepacivirus hominis; details: Huh-5-2, 48 h
Outline: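 Huh-5-2 cells (Huh-7-derived, genotype 1b subgenomic replicon with luciferase reporter) seeded at 5 × 10^3 per well in DMEM with 10% FBS, 37 °C, 5% CO2; compounds added next day, 48 h exposure; luciferase activity read. EC50 is the concentration reducing replication by 50%. Triplicate, mean of three experiments.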

[3] = Plasma concentration in rat at 30 mg/kg, po after 1 hr; type: ADME, organism-based; design: dose 30 mg/kg, route oral
Outline: (§1)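 Rats dosed orally at 30 mg/kg; plasma sampled at 1 and 2 h; n = 2 or 3.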

[4] = Plasma concentration in rat at 30 mg/kg, po after 2 hrs; type: ADME, organism-based; design: dose 30 mg/kg, route oral; outline: as §1

Sequence of RNA-directed RNA polymerase (O39930 whole entry, the tested form may be a part): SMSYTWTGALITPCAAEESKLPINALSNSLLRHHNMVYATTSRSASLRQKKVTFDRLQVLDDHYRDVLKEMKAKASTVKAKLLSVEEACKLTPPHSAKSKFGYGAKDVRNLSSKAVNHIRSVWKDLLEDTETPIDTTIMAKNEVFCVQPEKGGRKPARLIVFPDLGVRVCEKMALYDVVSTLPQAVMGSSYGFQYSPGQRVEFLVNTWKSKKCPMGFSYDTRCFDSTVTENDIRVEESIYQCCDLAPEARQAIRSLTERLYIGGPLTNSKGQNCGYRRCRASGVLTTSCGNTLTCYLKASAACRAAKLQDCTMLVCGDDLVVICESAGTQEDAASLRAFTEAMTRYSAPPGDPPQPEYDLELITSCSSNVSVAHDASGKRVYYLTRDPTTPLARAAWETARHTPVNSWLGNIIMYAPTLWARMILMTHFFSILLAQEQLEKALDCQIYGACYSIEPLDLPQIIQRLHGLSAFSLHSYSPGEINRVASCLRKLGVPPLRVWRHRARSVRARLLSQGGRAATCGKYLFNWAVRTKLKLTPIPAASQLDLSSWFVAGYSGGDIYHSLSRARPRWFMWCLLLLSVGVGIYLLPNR

Structure (SMILES) | IC50 [1] [nM] | selectivity ratio [2] | CC50 (Huh-5-2) [nM] | EC50 (Hepatitis C virus) [nM] | concentration at 1 h [3] [nM] | concentration at 2 h [4] [nM]
CN(C)C(=O)Nc1ccc(-c2ccc(Cl)cc2)c(COc2ccc(-c3nc4cc(C(=O)O)ccc4n3C3CCCCC3)c(F)c2)c1 | 22 | 40 | 25000 | 620 |  | 
O=C(O)c1ccc2c(c1)nc(-c1ccc(OCc3cc(Cl)ccc3-c3cccnc3)cc1)n2C1CCCCC1 | 290 |  |  | 2600 |  | 
Cc1nc(-c2ccc(Cl)cc2)c(COc2ccc(-c3nc4cc(C(=O)O)ccc4n3C3CCCCC3)cc2)s1 | 90 | 13 | 39000 | 2900 |  | 
O=C(O)c1ccc2c(c1)nc(-c1ccc(OCc3ccccc3-c3ccc(Cl)cc3)cc1)n2C1CCCCC1 | 78 | 11 | 35000 | 3200 |  | 
N#Cc1ccc(-c2ccc(Cl)cc2COc2ccc(-c3nc4cc(C(=O)O)ccc4n3C3CCCCC3)cc2)cc1 | 55 |  | 26000 | 1300 |  | 
O=C(O)c1ccc2c(c1)nc(-c1ccc(OCc3cc(C(=O)NCc4ccccc4)ccc3-c3ccc(Cl)cc3)cc1)n2C1CCCCC1 | 29 | 20 | 22000 | 1100 |  | 
Cc1ncc(COc2ccc(-c3nc4cc(C(=O)O)ccc4n3C3CCCCC3)cc2)c(-c2ccc(Cl)cc2)n1 | 88 | 16 | 24000 | 1500 |  | 
CN(C)c1ccc(-c2ccc(Cl)cc2)c(COc2ccc(-c3nc4cc(C(=O)O)ccc4n3C3CCCCC3)cc2)c1 | 63 | 12 | 30000 | 2600 |  | 
O=C(O)c1ccc2c(c1)nc(-c1ccc(OCc3cc(Cl)ccc3-c3ccc(Cl)cc3)cc1)n2C1CCCCC1 | 50 | 13 | 26000 | 3000 |  | 
CNC(=O)c1ccc(-c2ccc(Cl)cc2)c(COc2ccc(-c3nc4cc(C(=O)O)ccc4n3C3CCCCC3)cc2)c1 | 18 | 47 | 25000 | 530 |  | 
COc1ccc(-c2ccc(Cl)cc2COc2ccc(-c3nc4cc(C(=O)O)ccc4n3C3CCCCC3)cc2)cc1 | 100 |  | 25000 | 2400 |  | 
CC(=O)c1ccc(-c2ccc(Cl)cc2)c(COc2ccc(-c3nc4cc(C(=O)O)ccc4n3C3CCCCC3)cc2)c1 | 18 | 71 | 24000 | 340 |  | 
COc1cc(OCc2ccccc2-c2ccccc2)ccc1-c1nc2cc(C(=O)O)ccc2n1C1CCCCC1 | 1100 |  |  |  |  | 
CC(C)C(=O)N(C)c1ccc(-c2ccc(Cl)cc2)c(COc2ccc(-c3nc4cc(C(=O)O)ccc4n3C3CCCCC3)c(F)c2)c1 | 32 | 63 | 22000 | 350 | 1900 | 1100
O=C(O)c1ccc2c(c1)nc(-c1ccc(OCc3cccnc3-c3ccc(Cl)cc3)cc1)n2C1CCCCC1 | 53 | > 41 | > 50000 | 1200 |  | 
Cc1nc(COc2ccc(-c3nc4cc(C(=O)O)ccc4n3C3CCCCC3)cc2)c(-c2ccc(Cl)cc2)s1 | 170 | 4.9 | 31000 | 6300 |  | 
O=C(O)c1ccc2c(c1)nc(-c1ccc(OCc3cc(Cl)ccc3-c3ccccc3)cc1)n2C1CCCCC1 | 200 |  | 25000 | 3700 |  | 
CC(=O)Nc1ccc(-c2ccc(Cl)cc2)c(COc2ccc(-c3nc4cc(C(=O)O)ccc4n3C3CCCCC3)c(F)c2)c1 | 14 | 52 | 24000 | 460 | 1000 | 300
O=C(O)c1ccc2c(c1)nc(-c1ccc(OCc3cc(C(=O)NCCO)ccc3-c3ccc(Cl)cc3)cc1F)n2C1CCCCC1 | 21 | 28 | 26000 | 940 |  | 
COc1ccc(-c2ccc(Cl)cc2)c(COc2ccc(-c3nc4cc(C(=O)O)ccc4n3C3CCCCC3)cc2)c1 | 37 | 15 | 24000 | 1600 |  | 
O=C(O)c1ccc2c(c1)nc(-c1ccc(OCc3cc(C(=O)N4CCC(O)CC4)ccc3-c3ccc(Cl)cc3)cc1F)n2C1CCCCC1 | 14 | 68 | 26000 | 380 | 100 | 
N#Cc1ccc(-c2ccc(Cl)cc2)c(COc2ccc(-c3nc4cc(C(=O)O)ccc4n3C3CCCCC3)cc2)c1 | 41 | 28 | 23000 | 820 |  | 

Structure (SMILES) | IC50 [1] [nM] | selectivity ratio [2] | CC50 (Huh-5-2) [nM] | EC50 (Hepatitis C virus) [nM] | concentration at 1 h [3] [nM] | concentration at 2 h [4] [nM]
CC(=O)N(C)c1ccc(-c2ccc(Cl)cc2)c(COc2ccc(-c3nc4cc(C(=O)O)ccc4n3C3CCCCC3)c(F)c2)c1 | 16 | 173 | 26000 | 150 | 900 | 1100
CC(C)NC(=O)c1ccc(-c2ccc(Cl)cc2)c(COc2ccc(-c3nc4cc(C(=O)O)ccc4n3C3CCCCC3)c(F)c2)c1 | 13 | 110 | 22000 | 200 | 1100 | 300
O=C(O)c1ccc(-c2ccc(Cl)cc2)c(COc2ccc(-c3nc4cc(C(=O)O)ccc4n3C3CCCCC3)cc2)c1 | 24 |  | > 50000 | > 10000 |  | 
CN(C)C(=O)c1ccc(-c2ccc(Cl)cc2)c(COc2ccc(-c3nc4cc(C(=O)O)ccc4n3C3CCCCC3)cc2)c1 | 15 | 76 | 28000 | 370 |  | 
CCN(C(C)=O)c1ccc(-c2ccc(Cl)cc2)c(COc2ccc(-c3nc4cc(C(=O)O)ccc4n3C3CCCCC3)c(F)c2)c1 | 19 | 179 | 25000 | 140 | 1500 | 800
NC(=O)c1ccc(-c2ccc(Cl)cc2COc2ccc(-c3nc4cc(C(=O)O)ccc4n3C3CCCCC3)cc2)cc1 | 69 |  | > 50000 | 2500 |  | 
O=C(O)c1ccc2c(c1)nc(-c1ccc(OCc3ccccc3-c3ccccc3)c(F)c1)n2C1CCCCC1 | 380 |  |  |  |  | 
CN(C)C(=O)c1ccc(-c2ccc(Cl)cc2)c(COc2ccc(-c3nc4cc(C(=O)O)ccc4n3C3CCCCC3)c(F)c2)c1 | 12 | 163 | 26000 | 160 | 1600 | 1800
CN(C)C(=O)c1ccc(COc2ccc(-c3nc4cc(C(=O)O)ccc4n3C3CCCCC3)cc2)c(-c2ccc(Cl)cc2)c1 | 32 | 30 | 25000 | 840 |  | 
O=C(O)c1ccc2c(c1)nc(-c1ccc(OCc3cc(Cl)ccc3-c3cccc(Cl)c3)cc1)n2C1CCCCC1 | 480 |  | 32000 | 6500 |  | 
CN(C)S(=O)(=O)c1ccc(-c2ccc(Cl)cc2)c(COc2ccc(-c3nc4cc(C(=O)O)ccc4n3C3CCCCC3)cc2)c1 | 23 | 39 | 26000 | 660 |  | 
NS(=O)(=O)c1ccc(-c2ccc(Cl)cc2)c(COc2ccc(-c3nc4cc(C(=O)O)ccc4n3C3CCCCC3)cc2)c1 | 16 | 18 | 27000 | 1500 |  | 
O=C(O)c1ccc2c(c1)nc(-c1ccc(OCc3ncccc3-c3ccc(Cl)cc3)cc1)n2C1CCCCC1 | 150 | 6 | 25000 | 3900 |  | 
Cc1ccc(-c2ccc(Cl)cc2COc2ccc(-c3nc4cc(C(=O)O)ccc4n3C3CCCCC3)cc2)cc1 | 98 |  | 25000 | 3400 |  | 
O=C(O)c1ccc2c(c1)nc(-c1ccc(OCc3cc(C(=O)N4CCOCC4)ccc3-c3ccc(Cl)cc3)cc1F)n2C1CCCCC1 | 14 | 89 | 25000 | 280 | 1100 | 500
O=C(O)c1ccc2c(c1)nc(-c1ccc(OCc3ccccc3-c3ccccc3)cc1Cl)n2C1CCCCC1 | 350 |  |  |  |  | 
CC(=O)Nc1ccc(-c2ccc(Cl)cc2)c(COc2ccc(-c3nc4cc(C(=O)O)ccc4n3C3CCCCC3)cc2)c1 | 22 | 18 | 23000 | 1300 |  | 
CC(=O)N(c1ccc(-c2ccc(Cl)cc2)c(COc2ccc(-c3nc4cc(C(=O)O)ccc4n3C3CCCCC3)c(F)c2)c1)C(C)C | 21 | 125 | 20000 | 160 | 1100 | 700
O=C(O)c1ccc2c(c1)nc(-c1ccc(OCc3ccccc3-c3ccccc3)cc1C(F)(F)F)n2C1CCCCC1 | 930 |  |  |  |  | 
O=C(O)c1ccc2c(c1)nc(-c1ccc(OCc3ccccc3-c3ccccc3)cc1F)n2C1CCCCC1 | 100 |  |  |  |  | 
O=C(O)c1ccc2c(c1)nc(-c1ccc(OCc3cc(C(=O)N4CCCCC4)ccc3-c3ccc(Cl)cc3)cc1F)n2C1CCCCC1 | 18 | 89 | 24000 | 270 | 2200 | 700
NC(=O)c1ccc(-c2ccc(Cl)cc2)c(COc2ccc(-c3nc4cc(C(=O)O)ccc4n3C3CCCCC3)cc2)c1 | 13 | 33 | 26000 | 790 |  | 
